Only some compounds are listed: those with a hit (about 4% of all), similar ones and a draw of the others.
CHOP inhibitor: inhibitors of CHOP promoter induction, primary screen, cell-based, unfolded protein response, luciferase reporter. CHO-K1 CHOP-promoter luciferase, tunicamycin-induced, 15-18 h. inhibition, % at 10 µM. 220,000 tested, 3.8% active. AID 2732, 2010;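 active means compounds that reduced the stress-induced luciferase reporter signal by more than about 70% of percent inhibition, limit read from the data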
S1P3 antag: S1P3 receptor antagonists, primary screen, cell-based; CHO S1P3 NFAT-BLA reporter, FRET fluorescence, antagonist mode; AID 485, 2006; 170,000 tested, 0.27% active; inhibition, % at 4.98 µM;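 active means inhibition above the plate cutoff, the mean inhibition of test wells on that plate plus 3 SD, cut at about 28% in these data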;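 further: cells challenged with S1P at its EC80 of 0.8 µM; blue over green emission ratio from cleaved BLA substrate after 4 h stimulation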
Hsp70 act: Hsp70 transcriptional activators, primary screen, cell-based, HeLa, Hsp70 promoter luciferase, luminescence, 10 µM. HeLa Hsp70 promoter luciferase reporter; scaled: vehicle 0, proteasome-inhibitor control 100%. activation, % at 10 µM. 200,000 tested, 0.04% active. AID 1203, 2008;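 active means activation above the mean across all tested compounds plus 3 SD, cutoff set per campaign, cut at about 5.5% in these data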
MDM2 E3 inh: MDM2-luciferase reporter signal enhancers, primary screen, MDM2 E3 ligase inhibitor project, cell-based, luminescence, 1536-well; E3 ubiquitin-protein ligase Mdm2 (Homo sapiens), Q00987; cell-based MDM2 ubiquitination luciferase reporter, 2 h; 0 = plate control, 100 = twice control, blank-subtracted; signal enhancement, % at 5 µM; 210,000 tested, 0.11% active; AID 1230, 2008;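 active means signal enhancement of 30% or more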;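 further: luminescence tracks abundance of the self-degrading MDM2-luciferase fusion protein; higher signal means inhibition of MDM2 E3 ligase activity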
Target sequence (Q00987 whole entry, looked up, the tested form may be a part): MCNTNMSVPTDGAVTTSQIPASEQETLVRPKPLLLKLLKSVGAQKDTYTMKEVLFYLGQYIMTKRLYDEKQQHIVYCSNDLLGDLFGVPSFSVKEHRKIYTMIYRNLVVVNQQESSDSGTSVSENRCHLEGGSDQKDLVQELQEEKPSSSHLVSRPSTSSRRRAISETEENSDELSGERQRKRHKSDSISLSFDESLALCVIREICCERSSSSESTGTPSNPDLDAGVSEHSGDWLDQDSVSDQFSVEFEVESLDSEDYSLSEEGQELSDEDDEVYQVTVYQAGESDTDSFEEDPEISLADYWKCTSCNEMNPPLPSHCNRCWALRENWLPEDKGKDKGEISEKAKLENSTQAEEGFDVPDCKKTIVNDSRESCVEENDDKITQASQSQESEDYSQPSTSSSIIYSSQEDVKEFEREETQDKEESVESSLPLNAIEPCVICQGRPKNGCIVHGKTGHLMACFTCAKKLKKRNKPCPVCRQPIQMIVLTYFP
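Test system: mammalian cells stably expressing self-ubiquitinating, self-degrading MDM2 E3–luciferase fusion; Amount: 2000 cells in each well; Medium: DMEM; Schedule: 4 h settle plus 2 h compound, 37 °C; Technique: SteadyLite luciferase luminescence after 15 min room-temperature reagent incubation; Benchmarks: plate control and blank wells.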
Numbers stand for hits.

`COc1ccc(C(=O)Nc2ccc(Oc3ncnc4sc(-c5ccccc5)cc34)cc2)cc1OC` gave CHOP inhibitor inactive, S1P3 antag inactive, Hsp70 act inactive and MDM2 E3 inh inactive.
For O=C1CSC2=NCN(c3ccc4c(c3)OCO4)CN12 the results were CHOP inhibitor 94, S1P3 antag inactive, Hsp70 act inactive and MDM2 E3 inh inactive.
Screening O=C(CSc1ncnc2sc3c(c12)CCC3)Nc1ccccc1C(=O)O returned CHOP inhibitor inactive and S1P3 antag inactive.
Cc1nn(CCCC(=O)Nc2cc(Oc3ccccc3)cc([N+](=O)[O-])c2)c(C)c1[N+](=O)[O-] was read as CHOP inhibitor inactive, S1P3 antag inactive, Hsp70 act inactive and MDM2 E3 inh inactive.
CC1CCN(CC(CS(=O)(=O)c2ccc([N+](=O)[O-])cc2)N2CCC(C)CC2)CC1 (configuration not stated) was read as CHOP inhibitor 71.0, S1P3 antag inactive and MDM2 E3 inh inactive.
O=c1[nH]c2cc3c(cc2cc1CN(Cc1nnnn1CC1CCCO1)C1CCCC1)OCO3 (configuration not stated) was read as CHOP inhibitor inactive, S1P3 antag inactive, Hsp70 act inactive and MDM2 E3 inh 30.2.
For O=C(c1ccc(CNc2c(NC3CCCCC3)c(=O)c2=O)cc1)N1CCc2ccccc21 the results were CHOP inhibitor 73, Hsp70 act inactive and MDM2 E3 inh inactive.
Screening O=C1O/C(=C/Br)CCC1c1cccc2ccccc12 (configuration not stated) returned CHOP inhibitor inactive.
O=C(Nc1ccccc1[N+](=O)[O-])c1cncc(Br)c1 was read as CHOP inhibitor inactive, S1P3 antag inactive, Hsp70 act inactive and MDM2 E3 inh inactive.
For C/C(=N\NC(=O)C(C)Nc1cccc(Cl)c1)c1ccc([N+](=O)[O-])cc1 (configuration not stated) the results were CHOP inhibitor inactive, S1P3 antag inactive, Hsp70 act inactive and MDM2 E3 inh inactive.
CC(c1nnc(SCC(=O)Nc2cccnc2Cl)n1-c1ccccc1)N(C)C (configuration not stated) was read as CHOP inhibitor inactive, S1P3 antag inactive, Hsp70 act inactive and MDM2 E3 inh inactive.
`COc1ccc(Cl)cc1NC(=O)Nc1cccc([N+](=O)[O-])c1C` gave CHOP inhibitor 84.0, Hsp70 act inactive and MDM2 E3 inh inactive.
For COc1ccc(S(=O)(=O)c2ccc(OC)cc2)cc1 the results were CHOP inhibitor inactive, Hsp70 act inactive and MDM2 E3 inh inactive.
O=C1c2cccc3cccc(c23)C(=O)N1c1nccs1 was read as CHOP inhibitor inactive, S1P3 antag inactive, Hsp70 act inactive and MDM2 E3 inh inactive.
Screening COc1ccc([N+](=O)[O-])cc1NC(=O)C(C)N1CCN(C(=O)c2ccco2)CC1 (configuration not stated) returned CHOP inhibitor inactive, S1P3 antag inactive, Hsp70 act inactive and MDM2 E3 inh inactive.
Screening Cc1cccc(-c2nnc(NC(=O)c3ccc(Cl)cc3)o2)c1 returned CHOP inhibitor 79, S1P3 antag inactive, Hsp70 act inactive and MDM2 E3 inh inactive.
Cc1cc(C)n(-c2nc(NCC3CCCO3)c3c4c(sc3n2)COC(C)(C)C4)n1 (configuration not stated) was read as CHOP inhibitor 95, S1P3 antag inactive, Hsp70 act inactive and MDM2 E3 inh inactive.
For Cc1cccn2cc(CCNC(=O)Cc3cccs3)nc12 the results were CHOP inhibitor inactive, S1P3 antag inactive and MDM2 E3 inh inactive.
CCCNC(=O)CN(c1cccc(F)c1)S(C)(=O)=O was read as CHOP inhibitor inactive, S1P3 antag inactive, Hsp70 act inactive and MDM2 E3 inh inactive.
COc1ccc(-c2nc(-c3ccc(O)cc3O)cs2)cc1OC was read as CHOP inhibitor 85, S1P3 antag inactive, Hsp70 act inactive and MDM2 E3 inh inactive.
For Cc1cc(=O)n(C2CCS(=O)(=O)C2)[nH]1 (configuration not stated) the results were CHOP inhibitor inactive, S1P3 antag inactive, Hsp70 act inactive and MDM2 E3 inh inactive.
COc1ccc(-c2cc(C(F)(F)F)c(C#N)c(SCC(=O)Nc3ccccc3C#N)n2)cc1 was read as CHOP inhibitor inactive, Hsp70 act inactive and MDM2 E3 inh inactive.
For COCCn1c(COc2ccc(Cl)cc2)nnc1SCC(N)=O the results were CHOP inhibitor inactive, S1P3 antag 62, Hsp70 act inactive and MDM2 E3 inh inactive.
Screening CCOC(=O)C1=NN(c2ccc(Cl)cc2)C(=O)C1 returned CHOP inhibitor inactive and S1P3 antag inactive.
Screening O=C(O)c1ccc(/C=C/c2nc3sc4c(c3c(=O)[nH]2)CCC4)cc1 returned CHOP inhibitor inactive, S1P3 antag inactive, Hsp70 act inactive and MDM2 E3 inh inactive.

High-throughput results from PubChem BioAssay.
